Results on 26 compounds are retold here after ChEMBL document CHEMBL1121388, “Analgesic narcotic antagonists. 2. 8-Alkymorphinan-6-ones” (J Med Chem, 1980).

Active and inactive are the calls of the source. The rule behind the calls is not given here. Some results are limits rather than exact numbers.

For assay [1], the system named is Mus musculus. Briefly: The effective dose was measured by using mouse writhing assay after the compound administered subcutaneously. The format is functional. Particulars: sc. In short, it runs like this:
(§1)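 Analgesia in the mouse writhing test induced by acetic acid, with compound given subcutaneously. Salts were dissolved in distilled H₂O; free bases were dissolved by dropwise 1 N HCl and then diluted.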
(In general: In writhing tests, fewer writhes than in controls are read as antinociception.)

Assay [2] deals with Rattus norvegicus. Briefly: The Effective dose was measured by using rat tail flick assay after the compound administered intraperitoneally at a dose of 25 umol/kg; IA means inactive at the given dose. Format: functional, organism-based. Background: Thermal pain tests record how soon the animal reacts.
Assay [3] has as its system Rattus norvegicus. Briefly: Effective dose was measured by using rat tail flick assay after subcutaneous administration. Particulars: sc. Format: functional. In short, it runs like this:
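Agonist activity in the rat heat-stimulus tail-flick test. Drug was given subcutaneously and rats were tested 20 min after dosing. Salts were dissolved in distilled H₂O; free bases were dissolved with dropwise 1 N HCl and then diluted. ED₅₀ or inactivity/lethality recorded at the dose indicated.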

In assay [4] the test system is Rattus norvegicus. Nature of the assay: The effective dose was measured by using rat tail flick assay after the compound administered intraperitoneally. Format: functional. Particulars: ip.
The test system of assay [5] is Mus musculus. Nature of the assay: The Effective dose was measured by using mouse writhing assay after the compound administered subcutaneously at a dose of 24 umol/kg; IA means inactive at the given dose. The format is functional, organism-based. In short, it runs like this: as §1
The species named for assay [6] is Rattus norvegicus. Nature of the assay: Ratio of agonist to that of antagonist activity. The format is functional.
Assay [7] deals with Rattus norvegicus. Briefly: The %change in weight from day 0 to day1 after administering the compound at dose of 40 (mg/kg)/day in rat. Format: functional. In short, it runs like this:
(§2)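 Rat physical dependence liability study: drug infused at the stated mg/kg/day for 6 days, with saline-infused controls for 6 days. Body weight was recorded daily and expressed as % change from day 0 on days 1–4. Groups of 4–6 rats; values are means ±.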

Assay [8] has as its system Rattus norvegicus. Nature of the assay: The %change in weight from day 0 to day 2 after administering the compound at dose of 40 (mg/kg)/day in rat. Format: functional. The method in brief: as §2
Assay [9] concerns Rattus norvegicus. Nature of the assay: The %change in weight from day 0 to day 3 after administering the compound at dose of 40 (mg/kg)/day in rat. Format: functional. The method in brief: as §2
The test system of assay [10] is Rattus norvegicus. Nature of the assay: The %change in weight from day 0 to day 4 after administering the compound at dose of 40 (mg/kg)/day in rat. Format: functional. The method in brief: as §2
Assay [11] deals with Mus musculus. Briefly: The Effective dose was measured by using mouse writhing assay after the compound administered subcutaneously at a dose of 25 umol/kg; IA means inactive at the given dose. The format is functional, organism-based. The method in brief: as §1
The test system of assay [12] is Mus musculus. Briefly: The Effective dose was measured by using mouse writhing assay 5 min after the compound administered subcutaneously. Format: functional. Particulars: sc.

Usually ED50 stands for the dose that gives a 50% effect, or the effect in half of the subjects. In the case of `O=C1CC[C@H]2C3Cc4ccc(O)cc4C2(CCN3CC2CCC2)C1` (some centres undefined), the ED50 in the assay on Mus musculus [1] was 0.047 µmol/kg. Besides, in the assay on Rattus norvegicus [2], the ED50 entry was “inactive”.

Regarding `CCC[C@H]1CC(=O)CC23CCN(CC4CC4)C(Cc4ccc(OC)cc42)[C@H]13` (some centres undefined), the ED50 in the assay on Mus musculus [1] worked out at 12.4 µmol/kg. In the assay on Rattus norvegicus [2], the ED50 entry is “inactive”.

With `CCC[C@@H]1CC(=O)CC23CCN(C)C(Cc4ccc(O)cc42)[C@@H]13` (some centres undefined), the ED50 with Mus musculus [1] was 1.37 µmol/kg; with Rattus norvegicus [3], 2.46 µmol/kg.

For `C[C@H]1CC(=O)CC23CCN(C)C(Cc4ccc(O)cc42)[C@H]13` (some centres undefined), the figures for the ED50 with Mus musculus [1] and in the assay with Rattus norvegicus [3] were 2.55 µmol/kg and more than 30 µmol/kg, respectively.

Consider `COc1ccc2c(c1)C13CCN(C)C(C2)[C@H]1CCC(=O)C3` (some centres undefined), for which the values for the ED50 in the assay on Mus musculus [1] and with Rattus norvegicus [3] were 5.54 µmol/kg and more than 70 µmol/kg, respectively.

Turning to `CN1CCC23CC(=O)CC[C@@H]2C1Cc1ccc(O)cc13` (some centres undefined), the ED50 with Mus musculus [1] is 0.75 µmol/kg; in the assay on Rattus norvegicus [3], 1.33 µmol/kg.

For the compound `CCC[C@H]1CC(=O)CC23CCN(CC4CCC4)C(Cc4ccc(O)cc42)[C@H]13` (some centres undefined), the ED50 with Mus musculus [1] is 1.06 µmol/kg; with Rattus norvegicus [4], 7.67 µmol/kg.

As to `CC[C@H]1CC(=O)CC23CCN(CC4CC4)C(Cc4ccc(OC)cc42)[C@H]13` (some centres undefined), the ED50 with Mus musculus [1] was 4.4 µmol/kg; in the assay with Rattus norvegicus [4], more than 50 µmol/kg.

On to `O=C1CC[C@@H]2C3Cc4ccc(O)cc4C2(CCN3CC2CCC2)C1` (some centres undefined), for which the figures for the ED50 in the assay on Mus musculus [1] and in the assay with Rattus norvegicus [4] were 2.6 µmol/kg and 13.8 µmol/kg, respectively.

For `CC[C@@H]1CC(=O)CC23CCN(C)C(Cc4ccc(O)cc42)[C@@H]13` (some centres undefined), the ED50 is 2.11 µmol/kg in the assay on Mus musculus [1] and 2.31 µmol/kg in the assay on Rattus norvegicus [3].

`CCC[C@@H]1CC(=O)CC23CCN(CC4CCC4)C(Cc4ccc(OC)cc42)[C@@H]13` (some centres undefined): the ED50 result in the assay with Mus musculus [5] was “inactive”. The ED50 in the assay on Rattus norvegicus [4] is more than 24 µmol/kg.

Take `CC[C@H]1CC(=O)CC23CCN(C)C(Cc4ccc(OC)cc42)[C@H]13` (some centres undefined): the ED50 in the assay on Mus musculus [1] is 3.23 µmol/kg; in the assay on Rattus norvegicus [3], 10.6 µmol/kg.

For `COc1ccc2c(c1)C13CCN(CC4CC4)C(C2)[C@@H]1CCC(=O)C3.Cl` (some centres undefined), the figures for the ED50 with Mus musculus [1] and with Rattus norvegicus [4] were 0.66 µmol/kg and 14.9 µmol/kg, respectively. For the same compound, the Ratio in the assay filed under Rattus norvegicus [6] is 0.04.

The compound `COc1ccc2c(c1)C13CCN(CC4CCC4)C(C2)[C@H]1[C@H](C)CC(=O)C3` (some centres undefined) came in with an ED50 in the assay with Mus musculus [1] of 47 µmol/kg. Further, the ED50 result with Rattus norvegicus [2] was “inactive”.

Take `COc1ccc2c(c1)C13CCN(CC4CCC4)C(C2)[C@@H]1[C@@H](C)CC(=O)C3.Cl` (some centres undefined): the values for the ED50 in the assay with Mus musculus [1] and with Rattus norvegicus [4] were 1.38 µmol/kg and 16.4 µmol/kg, respectively. Further, in the assay filed under Rattus norvegicus [6], the Ratio turned out to be 0.08.

In the case of `C=CCN1CCC23CC(=O)CC(C)[C@H]2C1Cc1ccc(OC)cc13` (some centres undefined), the ED50 in the assay with Mus musculus [1] is 3.47 µmol/kg; in the assay on Rattus norvegicus [4], more than 24 µmol/kg.

On to `COc1ccc2c(c1)C13CCN(C)C(C2)[C@@H]1[C@@H](C)CC(=O)C3` (some centres undefined), for which the ED50 came to 1.34 µmol/kg with Mus musculus [1] and 3.57 µmol/kg with Rattus norvegicus [3].

With `O=C(O)C(O)C(O)C(=O)O.Oc1ccc2c(c1)[C@@]13CCCC[C@@]1(O)[C@@H](C2)N(CC1CCC1)CC3` [BUTORPHANOL TARTRATE], the Change with Rattus norvegicus [7] is on record as -6.6%; in the assay with Rattus norvegicus [8], -3.1%; in the assay on Rattus norvegicus [9], 0.9%; in the assay with Rattus norvegicus [10], 2.2%.

On to `CC[C@@H]1CC(=O)CC23CCN(CC4CC4)C(Cc4ccc(OC)cc42)[C@@H]13` (some centres undefined), for which the ED50 entry with Mus musculus [11] is “inactive”. Moreover, the ED50 in the assay with Rattus norvegicus [4] was 1.64 µmol/kg.

Take `Cl.O=C1CC[C@@H]2C3Cc4ccc(O)cc4C2(CCN3CC2CC2)C1` (some centres undefined): the ED50 in the assay on Mus musculus [12] is 8.9 µmol/kg; with Rattus norvegicus [4] it was 2.24 µmol/kg. Also, the Ratio in the assay filed under Rattus norvegicus [6] is given as 4.

On to `O=C1CC[C@H]2C3Cc4ccc(O)cc4C2(CCN3CC2CC2)C1` (some centres undefined), for which the ED50 with Mus musculus [1] came to 3.28 µmol/kg; in the assay with Rattus norvegicus [4] it was 7.4 µmol/kg. The Ratio in the assay filed under Rattus norvegicus [6] worked out at 0.44.

On to `COc1ccc2c(c1)C13CCN(CC4CC4)C(C2)[C@H]1[C@H](C)CC(=O)C3` (some centres undefined), for which the ED50 in the assay with Mus musculus [1] is more than 80 µmol/kg; with Rattus norvegicus [4] it was 9 µmol/kg.

On to `CC[C@H]1CC(=O)CC23CCN(C)C(Cc4ccc(O)cc42)[C@H]13` (some centres undefined), for which the figures for the 50% effective dose (ED50) with Mus musculus [1] and in the assay with Rattus norvegicus [3] were 2.29 µmol/kg and 33 µmol/kg, respectively.

As to `CC[C@@H]1CC(=O)CC23CCN(CC4CCC4)C(Cc4ccc(O)cc42)[C@@H]13` (some centres undefined), the 50% effective dose (ED50) in the assay on Mus musculus [1] is more than 24 µmol/kg; in the assay with Rattus norvegicus [4] it was 11.6 µmol/kg.

Take `Oc1ccc2c(c1)[C@@]13CCCC[C@@]1(O)[C@@H](C2)N(CC1CCC1)CC3` [BUTORPHANOL]: the ED50 in the assay with Mus musculus [1] was determined as 0.34 µmol/kg; in the assay with Rattus norvegicus [4] it was 2 µmol/kg. The Ratio in the assay filed under Rattus norvegicus [6] is on record as 0.17.

Turning to `COc1ccc2c(c1)C13CCN(C)C(C2)[C@@H]1CCC(=O)C3` (some centres undefined), the ED50 in the assay on Mus musculus [1] turned out to be 1.72 µmol/kg; in the assay with Rattus norvegicus [3] it was 2.32 µmol/kg.
